Source: ChEMBL document CHEMBL1123566, “Synthesis and cardiac electrophysiological activity of 2- and 3-[(substituted phenyl)alkyl]quinuclidines. Structure-activity relationships” (1987)
“And” between values parts separate entries of the source, which are not always exact repeats. Identical values can stand only once.

Columns and labels:
Canis familiaris [1] = assay: Conduction time was determined by intraduodenal administration of two dosages of 10 mg/kg (low dose) of compound in anesthetized dogs. Value was reported for experiment 2; assay type: functional, Canis lupus familiaris
How it was run: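 Anesthetized dogs; compound given intraduodenally, generally as two doses, the second a cumulative (high) dose. LV functional refractory period and conduction time measured 15, 30 and 45 min after dosing; heart rate and blood pressure measured during nonpacing intervals. Values are % change from control, given per individual animal. Active if FRP or CT prolonged by ≥12%.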

Canis familiaris [2] = assay: Conduction time was determined by intraduodenal administration of two dosages of 30 mg/kg (high dose) of compound in anesthetized dogs. Value was reported for experiment 2; assay type: functional, Canis lupus familiaris
How it was run: (§1)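 Anesthetized dogs given the compound intraduodenally, generally as two doses with the second a cumulative total (low/high). FRP and CT measured at 15, 30 and 45 min after dosing. HR and BP taken during nonpacing intervals. Values are percent change from control per animal. Activity criterion is FRP or CT prolonged ≥12%. Vehicle: 5% dextrose in water/tragacanth.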

Canis familiaris [3] = assay: Heart rate was determined by intraduodenal administration of two dosages of 30 mg/kg (high dose) of compound in anesthetized dogs. Value was reported for experiment 2; assay type: functional, Canis lupus familiaris; how it was run: as §1
Canis familiaris [4] = assay: Heart rate was determined by intraduodenal administration of two dosages of 30 mg/kg (high dose)of compound in anesthetized dogs. Value was reported for experiment 1; assay type: functional, Canis lupus familiaris; how it was run: as §1
Canis familiaris [5] = assay: Conduction time was determined by intraduodenal administration of two dosages of 30 mg/kg (high dose)of compound in anesthetized dogs. Value was reported for experiment 1; assay type: functional, Canis lupus familiaris; how it was run: as §1
Canis familiaris [6] = assay: Conduction time was determined by intraduodenal administration of two dosages of 10 mg/kg (low dose) of compound in anesthetized dogs. Value was reported for experiment 1; assay type: functional, Canis lupus familiaris; how it was run: as §1
Canis familiaris [7] = assay: Heart rate was determined by intraduodenal administration of two dosages of 10 mg/kg (low dose) of compound in anesthetized dogs. Value was reported for experiment 1; assay type: functional, Canis lupus familiaris; how it was run: as §1
Canis familiaris [8] = assay: Heart rate was determined by intraduodenal administration of two dosages of 10 mg/kg (low dose) of compound in anesthetized dogs. Value was reported for experiment 2; assay type: functional, Canis lupus familiaris; how it was run: as §1
Canis familiaris [9] = assay: Left ventricular refractory period was determined by intraduodenal administration of two dosages of 10 mg/kg (low dose) of compound in anesthetized dogs. Value was reported for experiment 1; assay type: functional, Canis lupus familiaris, Cardiac ventricle
How it was run: (§2)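 Anesthetized dogs, usually given two intraduodenal doses, with the second dose cumulative (low/high). Left ventricular FRP and CT were determined at 15, 30 and 45 min after dosing. HR and BP were measured during nonpacing intervals. Values are % change from control at low/high dose, for individual animals. The vehicle-stability set used 5% dextrose in water/tragacanth (n = 8).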

Canis familiaris [10] = assay: Left ventricular refractory period was determined by intraduodenal administration of two dosages of 10 mg/kg (low dose) of compound in anesthetized dogs. Value was reported for experiment 2; assay type: functional, Canis lupus familiaris, Cardiac ventricle; how it was run: as §2
Canis familiaris [11] = assay: Left ventricular refractory period was determined by intraduodenal administration of two dosages of 30 mg/kg (high dose)of compound in anesthetized dogs. Value was reported for experiment 2; assay type: functional, Canis lupus familiaris, Cardiac ventricle; how it was run: as §2
Canis familiaris [12] = assay: Left ventricular refractory period was determined by intraduodenal administration of two dosages(high dose) of 30 mg/kg of compound in anesthetized dogs. Value was reported for experiment 1; assay type: functional, Canis lupus familiaris, Cardiac ventricle; how it was run: as §2
Canis familiaris [13] = assay: Mean arterial blood pressure was determined by intraduodenal administration of two dosages of 10 mg/kg (low dose) of compound in anesthetized dogs. Value was reported for experiment 1; assay type: functional, Canis lupus familiaris; how it was run: as §2
Canis familiaris [14] = assay: Mean arterial blood pressure was determined by intraduodenal administration of two dosages of 10 mg/kg (low dose) of compound in anesthetized dogs. Value was reported for experiment 2; assay type: functional, Canis lupus familiaris; how it was run: as §2
Canis familiaris [15] = assay: Mean arterial blood pressure was determined by intraduodenal administration of two dosages of 30 mg/kg (high dose)of compound in anesthetized dogs. Value was reported for experiment 1; assay type: functional, Canis lupus familiaris; how it was run: as §2
Canis familiaris [16] = assay: Mean arterial blood pressure was determined by intraduodenal administration of two dosages of 30 mg/kg(high dose) of compound in anesthetized dogs. Value was reported for experiment 2; assay type: functional, Canis lupus familiaris; how it was run: as §2
Canis familiaris [17] = species: Canis familiaris; assay: In vitro electrophysiological evaluation in canine cardiac ventricular muscle reported as maximum % change for functional refractory period (FRP) at 0.1-100 uM concentration range; concentration at which it occurred is 100 uM.; design: species or system Canis lupus familiaris, Muscle tissue
How it was run: (§3)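 Canine right ventricle and papillary muscle strips in oxygenated Tyrode's solution, fitted with stimulating and recording electrodes. The extra-stimulus conduction-interval method was adapted for in vitro use. FRP and CT were read from a conduction-interval curve before and after various compound concentrations, and expressed as percent change from control. Compounds were taken from 10 mM deionized-water stock into Tyrode's. Each strip was used once as its own control.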

Canis familiaris [18] = species: Canis familiaris; assay: In vitro electrophysiological evaluation in canine cardiac ventricular muscle reported as maximum % change for functional refractory period (FRP) at 0.1-100 uM concentration range; concentration at which it occurred is 10 uM.; design: species or system Canis lupus familiaris, Muscle tissue; how it was run: as §3
Canis familiaris [19] = species: Canis familiaris; assay: In vitro electrophysiological evaluation in canine cardiac ventricular muscle reported as % change for the functional refractory period (FRP) at 10 uM at concentration range of 0.1-100 uM; design: species or system Canis lupus familiaris, Muscle tissue; how it was run: as §3
Canis familiaris [20] = species: Canis familiaris; assay: In vitro electrophysiological evaluation in canine cardiac ventricular muscle reported as % change for conduction time(CT) at 10 uM at 0.1-100 uM concentration range; assay type: functional, Canis lupus familiaris, Muscle tissue
How it was run: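 Canine right ventricular/papillary muscle strips in oxygenated Tyrode's, extracellular extra-stimulus conduction-interval method. FRP and CT are read from conduction-interval curves before and during rising concentrations. Compound is a 10 mM aqueous stock diluted into Tyrode's. Each strip is used once as its own control. Readouts are percent change from control at 10 μM, plus the maximum change with its concentration.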

Canis familiaris [21] = species: Canis familiaris; assay: In vitro electrophysiological evaluation in canine cardiac Purkinje fibres reported as percent change Vmax at 10 uM at concentration range of 0.1-30 uM; assay type: functional; conditions: Canis lupus familiaris, Purkinje fiber
How it was run: (§4)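 Canine cardiac Purkinje fibres, intracellular microelectrode recording, paced at a basic cycle length of 1 s. APD95 and Vmax read simultaneously. Compound: 10 mM stock in deionized water, diluted into Tyrode's solution, tested over the stated concentration range. Each fibre used once as its own control. Result is % change from control, given at 10 µM or as the maximum with its concentration. M = <10% decrease or an increase in Vmax.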

Canis familiaris [22] = species: Canis familiaris; assay: In vitro electrophysiological evaluation in canine cardiac Purkinje fibres reported as percent change Vmax at 10 uM at concentration range of 0.1-100 uM; assay type: functional; conditions: Canis lupus familiaris, Purkinje fiber
How it was run: (§5)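 Canine cardiac Purkinje fibers, intracellular recording, paced at a basic cycle length of 1 s. APD95 and Vmax are recorded together across cumulative concentrations. Compound is a 10 mM aqueous stock diluted into Tyrode's solution. Each fiber is used once as its own control. Readouts are percent change from control at 10 μM, and the maximum change with the concentration where it occurred.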

Canis familiaris [23] = species: Canis familiaris; assay: (§6) In vitro electrophysiological evaluation in canine cardiac occurred is 100 uM.; assay type: functional; conditions: Canis lupus familiaris; Heart
Canis familiaris [24] = species: Canis familiaris; assay: In vitro electrophysiological evaluation in canine cardiac Purkinje fibres reported as percent change Vmax at 10 uM at concentration range of 5-50 uM; assay type: functional; conditions: Canis lupus familiaris, Purkinje fiber; how it was run: as §5
Canis familiaris [25] = species: Canis familiaris; assay: as §6; assay type: functional, organism-based; conditions: Canis lupus familiaris; Heart
Canis familiaris [26] = species: Canis familiaris; assay: In vitro electrophysiological evaluation in canine cardiac occurred is 30 uM.; assay type: functional; conditions: Canis lupus familiaris; Heart
Canis familiaris [27] = species: Canis familiaris; assay: In vitro electrophysiological evaluation in canine cardiac Purkinje fibres reported as % change for action potential duration at 10 uM at 0.1-30 uM concentration range; assay type: functional, Canis lupus familiaris, Purkinje fiber; how it was run: as §4
Canis familiaris [28] = species: Canis familiaris; assay: In vitro electrophysiological evaluation in canine cardiac Purkinje fibres reported as % change for action potential duration at 10 uM at 5-50 uM concentration range; assay type: functional, Canis lupus familiaris, Purkinje fiber; how it was run: as §5
Canis familiaris [29] = species: Canis familiaris; assay: In vitro electrophysiological evaluation in canine cardiac Purkinje fibres reported as % change for action potential duration at a concentration of 10 uM; assay type: functional, Canis lupus familiaris, Purkinje fiber; how it was run: as §4
Canis familiaris [30] = species: Canis familiaris; assay: In vitro electrophysiological activity in canine cardiac occurred is 30 uM.; assay type: functional, Canis lupus familiaris, Heart
Canis familiaris [31] = species: Canis familiaris; assay: In vitro electrophysiological activity in canine cardiac occurred is 100 uM.; assay type: functional, Canis lupus familiaris, Heart
Canis familiaris [32] = species: Canis familiaris; assay: In vitro electrophysiological activity in canine cardiac occurred is 50 uM.; assay type: functional, Canis lupus familiaris, Heart

C=C[C@H]1CN2CC[C@H]1C[C@@H]2[C@@H](O)c1ccnc2ccc(OC)cc12 [QUINIDINE]
CT (Canis familiaris [1]): 10%
CT (Canis familiaris [2]): 38%
HR (Canis familiaris [3]): -39%
HR (Canis familiaris [4]): -42%
CT (Canis familiaris [5]): 51%
CT (Canis familiaris [6]): 7%
HR (Canis familiaris [7]): -22%
HR (Canis familiaris [8]): -18%
LV FRP (Canis familiaris [9]): 13%
LV FRP (Canis familiaris [10]): 16%
LV FRP (Canis familiaris [11]): 28%
LV FRP (Canis familiaris [12]): 20%
Mean blood pressure (Canis familiaris [13]): 2%
Mean blood pressure (Canis familiaris [14]): -7%
Mean blood pressure (Canis familiaris [15]): -4%
Mean blood pressure (Canis familiaris [16]): 15%
FRP (Canis familiaris [17]): 27% and 24% and 46%
FRP (Canis familiaris [18]): 22%
FRP (Canis familiaris [19]): 21% [middle of 4 runs]
CT (Canis familiaris [20]): 17% and 11% and <10%
Vmax (Canis familiaris [21]): < 10%
Vmax (Canis familiaris [22]): -10%
Vmax (Canis familiaris [23]): -40%
Vmax (Canis familiaris [24]): -11%
Vmax (Canis familiaris [25]): -53%
Vmax (Canis familiaris [26]): -19%
APD95 (Canis familiaris [27]): -21%
APD95 (Canis familiaris [28]): -9%
APD95 (Canis familiaris [29]): -9%
APD95 (Canis familiaris [30]): -39%
APD95 (Canis familiaris [31]): -24%
APD95 (Canis familiaris [32]): -19%
